Screening results as filed in PubChem BioAssay.
A selection: hits, their analogues and other compounds. The true share with any hit is near 1.5%.
TRAIL sens C8: caspase-8 TRAIL sensitization. NB7+C8 cells + TRAIL, ATPlite viability luminescence. inhibition (viability loss, TRAIL sensitization), % at 10 µM. 360,000 tested, 1% active;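 active = compounds causing at least 50% loss of cell viability in the single-dose screen, relative to plate controls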
PPC-1+TRAIL kill: kills PPC-1 cancer cells in the presence of TRAIL. cell killing (% activity), % at 4 µM or 5 µM. 220,000 tested, 0.41% active. AID 1443. PPC-1 cells + TRAIL, ATPLite viability luminescence;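 active = cell killing above 50% in the first pass at 4 µM, then a duplicate retest at 5 µM averaging 50% or more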;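 note: plate controls were cells with TRAIL plus DMSO for no effect and medium-only wells lacking cells for full effect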
FLuc inhib CS: counter-screen for luciferase assay inhibitors: firefly luciferase inhibition | P08659 | AID 1006 | ATPLite firefly luciferase biochemical luminescence, 10 min | 200,000 tested, 1.5% active | inhibition, % at 10 µM;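 active = inhibition above about 50% when tested at 10 µM, limit read from the data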
Target sequence (P08659 whole entry, looked up): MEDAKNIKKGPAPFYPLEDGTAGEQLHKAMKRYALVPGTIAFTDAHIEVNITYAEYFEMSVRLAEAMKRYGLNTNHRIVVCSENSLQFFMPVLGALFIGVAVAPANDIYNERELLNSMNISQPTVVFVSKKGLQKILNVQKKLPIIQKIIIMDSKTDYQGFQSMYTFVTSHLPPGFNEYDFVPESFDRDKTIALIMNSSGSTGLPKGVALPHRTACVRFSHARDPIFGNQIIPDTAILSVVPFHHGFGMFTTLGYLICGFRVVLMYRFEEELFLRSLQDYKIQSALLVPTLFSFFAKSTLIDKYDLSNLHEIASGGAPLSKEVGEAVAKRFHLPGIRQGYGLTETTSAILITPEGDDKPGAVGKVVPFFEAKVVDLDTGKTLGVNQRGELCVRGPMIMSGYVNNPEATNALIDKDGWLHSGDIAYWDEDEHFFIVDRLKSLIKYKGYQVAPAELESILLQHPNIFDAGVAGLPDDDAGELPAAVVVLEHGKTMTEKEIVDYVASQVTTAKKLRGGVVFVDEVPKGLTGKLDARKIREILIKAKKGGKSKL
FLuc act counter: affects firefly luciferase, flagging false hits in luciferase stimulation screens; ATPlite luciferase biochemical, luminescence, 10 min; 0 = ATP-free wells, 1 = DMSO control; activation factor at 10 µM; 200,000 tested, under 10 active; AID 1027;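 active = luciferase activation factor, scaled between plate controls, of at least 2 with compound at 10 µM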
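Assay system: Luciferase/luciferin reagent mix; Medium: PBS as buffer for the ATP substrate; Dosing: test compounds dosed from 2 mM stocks in 100% DMSO; Times: 10 min, room temperature; Signal: luminescence from luciferase reaction; Read-out: luciferase activation; Controls: No-ATP low control, compound-free enzyme-plus-ATP high control.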
* = called active by the depositor; . = no result given.

SMILES | TRAIL sens C8 | PPC-1+TRAIL kill | FLuc inhib CS | FLuc act counter
CCOc1ccc(/C=N/NC(=O)c2cc(-c3ccco3)nc3ccccc23)cc1 | 14 | 3 | 53* | 0.5
CCOC(=O)c1c(C)n(C)c2ccc(OC(=O)c3ccc([N+](=O)[O-])cc3)cc12 | -10 | 14 | -6 | 1.1
Cn1c2ccccc2c(=O)c2ccc(C#CC3(O)CCCCC3)cc21 | 86* | . | . | .
Cn1c(-c2ccccc2)cnc1SCc1nc2ccccc2c(=O)[nH]1 | 24 | 24 | 61* | 0.4
CC(C)N(CCn1c(SCC(=O)N2CC(=O)Nc3ccccc32)nc2ccccc2c1=O)C(C)C | -2 | 3 | -4 | 1
COc1cc(C(Nc2ccc(S(=O)(=O)NCC3CCCO3)cc2)C(=O)NC(C)(C)C)cc(OC)c1OC (centres undefined) | 4 | 22 | . | .
COc1ccc(/C=C/C(=O)c2cc3c(cc2N)OCO3)cc1 | 23 | 28 | 79* | 0.2
Cc1nn(-c2ccccc2)c(Cl)c1/C=N/NC(=O)c1cccnc1 | 16 | 18 | 27 | 0.7
Cc1ccc2ccccc2c1CSc1nc(N)nc2c1ncn2CC(C)C | 21 | . | . | .
N/C(=N\OC(=O)c1cccc([N+](=O)[O-])c1)c1ccccn1 | 16 | 21 | 67* | 0.3
CCN(CC)S(=O)(=O)c1ccc(N/N=C/c2ccc(O)cc2O)nc1 | 18 | 52* | 0 | 1
O=C1C(=Cc2ccc(Cl)cc2)Cc2ccccc21 | 16 | . | . | .
COc1cc(/C=N/O)ccc1OCc1ccc(C(=O)O)cc1 | 71* | 45 | 88* | 0.1
CN(C)c1ccc(/C=C/c2ccc3c4ccccc4ccc3[n+]2-c2ccccc2)cc1 | 63* | 68* | 65* | 0.3
COc1cc(=O)[nH]c(SC(C)C(=O)Nc2cc(C)on2)n1 (centres undefined) | 17 | . | . | .
CCc1ccc(-c2cn3c(n2)SCC3)cc1 | 29 | 31 | 64* | 0.4
CC(=O)Nc1ccc(C(=O)N/N=C/c2cccnc2)cc1 | 5 | 22 | -10 | 1.1
N#C/C(=C\c1cccs1)C(=O)NCc1ccccc1 | -2 | 2 | 5 | 1
O=C(CCl)N(C/C=C/c1ccccc1)c1ccc2c(c1)OCCO2 | 92* | 14 | 10 | 0.9
O=C(CCl)N(CCc1ccccc1)CCc1ccccc1 | 95* | . | . | .
N/C(=N\N=C\c1cccc([N+](=O)[O-])c1)c1nonc1N | -19 | 8 | . | .
O=C(Nc1cccc(S(=O)(=O)N2CCCC2)c1)c1ccc(Cl)nc1 | 21 | . | . | .
Cc1[nH]n(-c2ccccc2)c(=O)c1C=NCc1ccco1 | . | 9 | 28 | 0.7
CC(=O)Nc1ccc(NC(=O)c2c(C)nc3ccccn23)cc1 | 13 | 4 | -3 | 1
CCOC(=O)N1C/C(=C\c2ccccc2)C(=O)/C(=C/c2ccccc2)C1 | 18 | 29 | . | .
SMILES | TRAIL sens C8 | PPC-1+TRAIL kill | FLuc inhib CS | FLuc act counter
O=C(CCNS(=O)(=O)c1ccccc1C(F)(F)F)NCC(c1ccco1)N1CCCCC1 (centres undefined) | -14 | . | . | .
C/C(=N\NC(=O)COc1ccc(C(C)(C)C)cc1)c1ccc(-n2ccnc2)cc1 | 59* | 6 | 80* | 0.2
CCOC(=O)c1ccccc1N=Cc1c(O)c2ccccc2oc1=O | -10 | . | . | .
COCC1CCN(Cc2c(C(=O)N3CCc4ccccc4C3)nc3ccc(Cl)cn23)C1 (centres undefined) | 1 | . | . | .
COc1ccc2nc(NC(=O)c3cnccn3)sc2c1 | 53* | 30 | 63* | 0.4
CC(=O)Nc1nc2ccccc2n1CCOc1ccccc1 | 52* | 42 | -1 | 1
CC(C)(C)C(=O)c1cnc(Nc2ccccc2Cl)s1 | 6 | 30 | 34 | 0.7
O=C(Nc1cnccn1)C1c2ccccc2Oc2ccccc21 | 0 | 2 | -3 | 1
Cc1cc(Cl)ccc1C(=O)C1CCCN(C(=O)c2ccsc2)C1 (centres undefined) | -1 | . | . | .
O=C(c1ccncc1)N1CCN(c2cc(-c3ccccc3)nc3cc(-c4cccc(Cl)c4)nn23)CC1 | 70* | . | . | .
Cc1nn(-c2ccccc2)c(Cl)c1CN(C(=O)CCl)c1cccc2ccccc12 | 97* | -3 | -6 | 1.1
Cn1c(=NC(=O)c2cccc([N+](=O)[O-])c2)sc2ccccc21 | 57* | -1 | 8 | 0.9
CCOC(=O)CSc1nc2c(cnn2-c2ccc(Cl)cc2)c(=O)[nH]1 | -7 | . | . | .
Cc1nc2ccc(-c3nc4ccccc4o3)cc2[nH]1 | 18 | 48 | 63* | 0.4
O=C(c1ccc2nc[nH]c2c1)N1CCN(S(=O)(=O)c2cccc(F)c2)CC1 | 5 | . | . | .
O=C(Nc1ccc2nc(-c3ccccn3)[nH]c2c1)C1CCCCC1 | 53* | 38 | 63* | 0.4
N#Cc1cc2c(nc1SCC(=O)Nc1nccs1)CCCCC2 | 59* | 67* | -4 | 1
Oc1ccccc1C1N=C(c2ccccc2)NC(c2ccccc2)=N1 | -8 | 5 | -2 | 1
O=C(CCc1nnc(CCCCc2ccccc2)o1)NCc1cc(F)ccc1F | 8 | 14 | -2 | 1
COc1cc(C(=O)O/N=C2\C=CC(=O)C=C2C)cc(OC)c1OC | 10 | 10 | -4 | 1
CC(=O)Nc1nc(-c2ccc([N+](=O)[O-])cc2)cs1 | 2 | 16 | -3 | 1
COC(=O)c1ccc(N=Cc2c(-c3ccccc3)[nH][nH]c2=O)cc1 | -6 | 19 | 1 | 1
O=C(Nc1ccc(N2CCOCC2)cc1)c1cc2c(s1)CCCCC2 | 14 | 3 | 2 | 1
O=C(OCC1CC(c2ccccc2)=NO1)c1ccc(Br)cc1 (centres undefined) | -5 | 7 | 0 | 1
Cc1ccc(N=Nc2c(C)[nH]n(C(N)=S)c2=O)cc1 | 5 | 33 | 33 | 0.7
SMILES | TRAIL sens C8 | PPC-1+TRAIL kill | FLuc inhib CS | FLuc act counter
O=C(N/N=C/c1cccs1)c1ccc2c(c1)OCO2 | 76* | 59* | 88* | 0.1
O=C(CN(C1CCCCC1)S(=O)(=O)c1ccc(F)cc1)NCC1CCCO1 (centres undefined) | 94* | . | . | .
Cc1nn(-c2ccccc2)c(Cl)c1/C=N/NC(=O)c1ccccc1NS(=O)(=O)c1cccs1 | 8 | -3 | 8 | 0.9
CCCCCOC(=O)Cn1c(SCC(=O)Nc2ccccc2)nc2c1c(=O)[nH]c(=O)n2C | 11 | 9 | -9 | 1.1
CC(C)C[C@H]1CN(CCCC[C@H]2CNC(=O)C(=O)N2Cc2ccccc2)C(=O)C(=O)N1Cc1ccccc1 | -12 | . | . | .
Cc1cccc(NC(=O)c2cnc3sccn3c2=O)c1 | 35 | 44 | 60* | 0.4
O=C(O/N=C1/CCSc2ccccc21)c1ccc(F)cc1 | -6 | 0 | 88* | 0.1
Cn1c(/N=C/c2c[nH]c3ccccc23)nc2ccccc21 | 38 | -7 | 88* | 0.1
COc1cc(OC)cc(-c2cc3cc4c(cc3cn2)OCO4)c1 | 72* | . | . | .
O=C1N/C(=C\c2ccc(O)cc2)C(=O)c2ccccc21 | 25 | 8 | 93* | 0.1
CCOc1ncccc1C(=O)OCC(=O)Nc1ccc(-c2nc3ccc(C)cc3s2)cc1 | 75* | 38 | 21 | 0.8
c1ccc(CSc2ccc(-c3cccs3)nn2)cc1 | 54* | 24 | 66* | 0.3
CNc1nnc(-c2ccc(OC)cc2)s1 | 9 | 40 | 63* | 0.4
